M1 antag: blocks the rat M1 muscarinic receptor response to acetylcholine; P08482; CHO-M1 cells, Fluo-4 calcium, ACh EC80 antagonist mode; active compounds read low; B-score at 10 µM; 3.4% of 64,000 active; AID 628;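 active means calcium fluorescence response, raw or row-and-column corrected B-score, differing from the plate sample mean either way at a set confidence level, mostly lower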
Jurkat viability: cytotoxicity toward Jurkat cells. Jurkat E6.1 viability, ATP luminescence, 48 h. inhibition, % at 4 µM. 1.2% of 56,000 active. AID 463;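 active means inhibition above the mean inhibition of all tested compounds plus 3 SD, cut at about 28% in these data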
D1 mod: allosterically modulates the human D1 dopamine receptor. HEK293 D1, CRE-luciferase, dopamine EC30 potentiation; actives deviate in either direction. B-score at 10 µM. 5.9% of 58,000 active. AID 641;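 active means luminescence count or its row- and column-corrected plate score outside the 99.7% band of the plate's sample wells, on either side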
Target sequence (P21728 whole entry, looked up): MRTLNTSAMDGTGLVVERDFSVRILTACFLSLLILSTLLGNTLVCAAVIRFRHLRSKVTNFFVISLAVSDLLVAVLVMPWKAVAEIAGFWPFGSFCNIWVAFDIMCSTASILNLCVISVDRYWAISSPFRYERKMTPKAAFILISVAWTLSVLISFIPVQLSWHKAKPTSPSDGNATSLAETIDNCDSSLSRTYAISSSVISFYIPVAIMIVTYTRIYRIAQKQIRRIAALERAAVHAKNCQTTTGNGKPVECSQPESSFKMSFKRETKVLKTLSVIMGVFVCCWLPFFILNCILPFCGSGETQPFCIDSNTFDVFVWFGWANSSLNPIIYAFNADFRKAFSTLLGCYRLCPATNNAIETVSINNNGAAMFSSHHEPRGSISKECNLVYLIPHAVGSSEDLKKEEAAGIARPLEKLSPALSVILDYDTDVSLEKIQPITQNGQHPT
HEK293 NFkB inh: lowers PMA/ionomycin-induced NF-kB signal in HEK293 cells. inhibition, % at 3 µM. 0.21% of 62,000 active. HEK-293 NF-kB luciferase reporter, luminescence;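 active means inhibition above the mean of all tested compounds plus 3 SD, cut at about 40% in these data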;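 further: 0% = stimulated DMSO wells and 100% = 10 µM reference inhibitor 5653914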
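System: NF-kB luciferase reporter HEK-293 cells | Replication: Single test | Control set: DMSO vs reference inhibitor | Evaluation: % inhibition | Schedule: 1 h pretreatment, 16 h stimulation, 37 °C | Probe or stimulus: PMA with ionomycin | Compound dosing: One dose, 3 µM | Detection: Luciferase luminescence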
M1 ag: activates the M1 muscarinic receptor; CHO-M1 cells, Fluo-4 calcium fluorescence, agonist mode; active compounds read high; B-score at 10 µM; 3% of 64,000 active;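 active means fluorescence rise, raw or as B-score row- and column-corrected plate score, outside the 99.7% band of its plate's samples, either direction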
DAT uptake mod: changed human dopamine transporter uptake under cocaine IC80; Q01959; LLC-PK1 hDAT cells, [14C]-dopamine uptake with cocaine IC80; actives deviate in either direction; B-score at 10 µM; 1.3% of 110,000 active;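 active means Z score or B-score, a plate-position-corrected score, falls beyond the plate's 99.7% confidence bounds, in either direction; inactive means both scores lie inside the 99.7% bounds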;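 further: scored against the spread of the other compound wells on the same plate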
D1 PAM confirm: D1 receptor (human) allosteric modulation, confirmed | shares compounds with D1 mod | HEK293 D1 CRE-luciferase, dopamine EC30 potentiation; active compounds read high | luminescence at 10 µM | 88% of 2,200 active | AID 642;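 active means luminescence in either of two replicates above the same-plate mean plus 3 SD of the low-dose dopamine control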
D1 ag no DA: activates D1 CRE-luciferase signal without dopamine present | shares compounds with D1 mod | HEK293 D1 CRE-luciferase, luminescence, no dopamine; active compounds read high | luminescence at 10 µM | 0.8% of 1,900 active | AID 646; in the data active means luminescence above about 3900
Isoprot counter: counter-screen for D1 modulators: isoproterenol response in HEK293 cells. 63% of 2,200 active. AID 647. calls only at 10 µM. HEK293 D1 CRE-luciferase, isoproterenol EC30 counter-screen. shares compounds with D1 mod;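 active means luminescence in either replicate above plate mean of wells with a partly effective reference agonist dose plus 3 SD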;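 further: isoproterenol raises cAMP through native beta-adrenoceptor Gs so signal bypasses D1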
* = called active by the depositor; i = inactive; . = no result given; + = active, no number. This is a sample that favours compounds with a hit; in the whole collection about 7.6% have one here.

SMILES	M1 antag	Jurkat viability	D1 mod	HEK293 NFkB inh	M1 ag	DAT uptake mod	D1 PAM confirm	D1 ag no DA	Isoprot counter
Cc1cccc(C2CC(c3ccc(F)cc3)Nc3nc(N)nn32)c1 (stereo not drawn)	-0.083	-1	4.7*	4	0.35	0.04	11784*	1444	i
CCc1ccccc1NC(=O)c1ccc(F)c(S(=O)(=O)N2CCC(C(N)=O)CC2)c1	-0.14	-4	-0.62	7	-1	-0.93	.	.	.
CSc1nc(NC(C)(C)C)nc(N2CCOCC2)n1	1.2	.	15*	12	0.58	-1.8	15276*	1464	+
COc1ccc(Nc2ncnc3c2cnn3Cc2ccccc2)cc1OC	-0.25	6	5.2*	31	-1.1	1.8	8056*	1576	+
CCc1ccc2oc(=O)cc(CN3CCOCC3)c2c1	-0.58	-2	5.9*	1	0.27	0.48	13788*	1736	i
Cc1c(NS(C)(=O)=O)c(=O)n(-c2ccccc2)n1C	-1.1	-4	-0.75	20	-1	-0.34	.	.	.
O=C(COC(=O)c1cnccn1)Nc1ccc(Cl)cc1	.	3	.	-1	.	-0.73	.	.	.
Oc1ccc(CN2CCN(Cc3ccccc3)CC2)c2cccnc12	0.2	-4	-1.1	8	-0.17	0.42	.	.	.
Cn1nnnc1SCc1nnc(-c2ccc(Cl)cc2)o1	-0.68	15	-0.47	4	0.31	-0.79	.	.	.
C=CCn1cnc2c(c1=O)c1nc3ccccc3nc1n2-c1ccc(C)cc1	1.2	.	1.9	.	0.24	.	.	.	.
Cc1cc(Nc2ccccc2Br)n2nc(C)nc2n1	-0.57	-4	-0.15	5	-0.74	.	.	.	.
CC(=O)c1cccc(NC(=O)N2CCC(c3nnc(SCC(N)=O)n3C)CC2)c1	0.14	2	3.3*	17	1.2	0.59	4940	.	i
CCNc1nc(SCC(=O)OC)nc(N2CCOCC2)n1	-0.021	.	6.4*	14	1.1	-0.83	18868*	1512	+
C/C=C/Cn1c(SCCCc2ccccc2)nc2c1c(=O)[nH]c(=O)n2C	-0.28	1	6.3*	-1	0.14	0.63	8184*	1456	i
O=S(=O)(NC1=NCCCCC1)c1cccs1	-0.55	.	0.6	7	-0.69	2	.	.	.
CC(Sc1nc(N(C)C)nc(N2CCOCC2)n1)C(=O)Nc1ccccc1 (stereo not drawn)	0.14	7	4.8*	5	-0.24	0.42	9356*	1600	+
Cc1ccc(C(=O)N2c3ccccc3N(Cc3ccccc3)C(=O)C2(C)C)cc1	.	.	.	.	.	0.35	.	.	.
C=CCN1C(=O)c2oc3ccccc3c(=O)c2C1c1ccc(O)c(OC)c1 (stereo not drawn)	-0.2	-2	8.1*	22	-0.67	.	10008*	.	i
CCn1c(C)nc2cc(C(=O)NNS(=O)(=O)c3c(C)c(C)cc(C)c3C)ccc21	.	.	.	.	.	1.6	.	.	.
O=C(NCCNC(=O)c1cc(OCC(F)(F)F)ccc1OCC(F)(F)F)Nc1ccc(OC(F)(F)F)cc1	.	.	.	.	.	0.16	.	.	.
Cn1c(SCc2ccon2)nc2ccccc2c1=O	0.11	-2	5.9*	15	-0.93	-0.25	6248*	1464	i
Cc1cc(O)c(C=Nc2cccc(Cl)c2)c(=O)o1	0.12	-2	3.8*	3	-0.67	0.63	8536*	1512	i
COC(=O)c1ccc(OCC(O)CN2C(=O)NC(C)(C)C2=O)cc1 (stereo not drawn)	-0.29	-6	5.8*	9	0.24	0.2	6500*	.	i
N#Cc1cc2c(nc1SCC(=O)N1CCCCC1)CCCCC2	-0.59	6	3.8*	5	0	0.35	10608*	.	+
Cn1c(=O)[nH]c(=O)c2c1nc(Sc1ccccc1)n2CCc1ccccc1	-0.017	-1	9.2*	-2	0.78	1	20140*	1684	+
SMILES	M1 antag	Jurkat viability	D1 mod	HEK293 NFkB inh	M1 ag	DAT uptake mod	D1 PAM confirm	D1 ag no DA	Isoprot counter
Cc1ccc(Cn2ncc3c(N4CCCC4)ncnc32)cc1	-0.43	-3	2.7*	3	1.1	1.1	10768*	1564	+
Cc1nc(-c2ccc(S(=O)(=O)N3CCCCCC3)cc2)cs1	0.28	12	2.7*	-17	-0.72	1.2	8332*	1844	i
CCCNc1nc2c(c(=O)[nH]c(=O)n2C)n1CCC(C)C	1.5	4	7.5*	-6	0.2	0.31	12920*	1500	+
CCOc1ccc(N(CC(=O)OC)S(=O)(=O)c2ccc(OC)c(OC)c2)cc1	0.43	8	3.6*	16	-1.2	1.3	12916*	1768	+
Clc1ccc(Nc2nc(-c3cccnc3)cs2)cc1	.	.	.	.	.	1.2	.	.	.
Cn1c(CN2CCCC2)nc2cc(NS(=O)(=O)c3ccccc3)ccc21	1.3	-1	0.025	9	0.32	0.74	.	.	.
Cc1ncsc1CCSc1nc2ccccc2c(=O)n1C	-0.19	11	5.3*	14	1.7	0.61	10832*	.	+
Cc1cc(C)cc(N2CC(c3nc4ccccc4n3C)CC2=O)c1 (stereo not drawn)	0.028	0	-0.11	4	0.19	0.051	.	.	.
c1cn2cc(CSC3CCCCC3)nc2s1	0.38	4	-2.1	-20	0.98	-0.9	.	.	.
O=C(O)c1ccccc1SC1CC(=O)N(C2CCCCC2)C1=O (stereo not drawn)	-0.23	-3	3.9*	10	1.1	-1	6536	1600	i
CCN(CC(=O)NC1CCCCCC1)S(=O)(=O)c1ccccc1	-0.97	3	6.7*	3	0.79	-0.023	4392	1572	i
CCOC(=O)c1oc2cccc(O)c2c1CN1CCOCC1	0.4	-3	5.8*	3	-0.1	0.004	7884*	1544	i
COc1ccc(-c2cc(C(=O)NCc3cccnc3)no2)cc1	0.67	-7	-1.4	-3	-0.27	1	.	.	.
CN(C=O)CP(=O)(O)CCN1CCCC1=O	0.022	-4	0.6	13	0.29	.	.	.	.
Cc1ccc(C)c(S(=O)(=O)Nc2ccc(S(=O)(=O)Nc3onc(C)c3C)cc2)c1	0.89	-9	0.61	0	-0.36	-0.55	.	.	.
Cc1nc2sc3c(c2c(=O)[nH]1)CCC3	0.061	5	3.1*	10	0.41	-0.47	11308*	1476	i
CCC(C)c1cc(S(=O)(=O)N2CCOCC2)ccc1OC (stereo not drawn)	0.32	4	9.5*	14	0.62	0.028	11376*	.	+

Screening results (PubChem)
